Experimental data reported in ChEMBL document CHEMBL1141901, “1-Aryl-4,6-diamino-1,2-dihydrotriazine as antimalarial agent: a new synthetic route” (Bioorg Med Chem Lett, 2005).

Key:
[1] = Inhibitory concentration against cycloguanil sensitive Plasmodium falciparum FJB-D9; format: functional
Method in brief: (§1)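 P. falciparum field isolates (collected from patients, 1990) grown in RPMI 1640 lacking p-aminobenzoic acid and folic acid, with 25 mM HEPES, bicarbonate and 10% human AB+ serum. Compounds tested over 0.0005–100 range, 30 h at 37 °C in candle jar. Schizonts (≥8 nuclei) per 200 asexual parasites counted microscopically in duplicate wells. Inhibition as (1 − Nt/Nc)×100. IC50/IC90 taken from these values.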

[2] = Inhibitory concentration against Plasmodium falciparum
Plasmodium falciparum [3] = assay: Inhibitory concentration sensitive Plasmodium falciparum FJB-D9; format: functional; method in brief: as §1
Plasmodium falciparum [4] = assay: Inhibitory concentration against Plasmodium falciparum

Row | IC50 [1] [µM] | IC50 [2] [µM] | IC90 (Plasmodium falciparum [3]) [µM] | IC90 (Plasmodium falciparum [4]) [µM] | Compound
1 | 0.0016 | 0.005 | 0.006 | 0.028 | CCc1nc(N)nc(N)c1-c1ccc(Cl)cc1 [PYRIMETHAMINE]
2 | 81 | 52.9 |  |  | NC1=NC(c2ccccc2)N(c2ccccn2)C(N)=N1 (stereo unspecified)
3 | 584 | 501 |  |  | Cc1ccc(N2CN=C(N)N=C2N)cc1

More lines, now with the values behind:

Row | Compound | IC50 [1] [µM] | IC50 [2] [µM] | IC90 (Plasmodium falciparum [3]) [µM] | IC90 (Plasmodium falciparum [4]) [µM]
4 | NC1=NCN(c2ccccn2)C(N)=N1 | 618 | 629 |  | 
5 | NC1=NC(c2ccccc2)N(c2ccc(F)c(Cl)c2)C(N)=N1 (stereo unspecified) | 87.6 | 81.9 |  | 
6 | NC1=NCN(c2ccc(F)c(Cl)c2)C(N)=N1 | 17.3 | 14.7 | 47.6 | 49.5
